Results taken from ChEMBL document CHEMBL3865830, “Multifunctional diamine AGE/ALE inhibitors with potential therapeutical properties against Alzheimer's disease” (Eur J Med Chem, 2016).

Columns and labels:
[1] = Reactive carbonyl species trapping activity of compound assessed as MDA adduct formation at 10 mM preincubated for 24 hrs with MDA measured after 5 hrs by LCMS analysis; type: physicochemical; conditions: 10000 µM
[2] = Metal chelating activity of compound assessed as compound-Cu2+ complex formation at 0.08 mM after 10 mins in presence of CuSO4.5H2O by complexometric indicator murexide based UV-Vis spectrophotometric analysis; type: physicochemical; conditions: 80 µM
How it was run: (§1)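 Compound (0.02-2 mM) incubated with CuSO4 (120 µM) for 10 min at rt, in 10 mM hexamine/HCl with 10 mM KCl (pH 5.0), or in buffer/MeOH 75:25 for poorly soluble compounds. Murexide added, 1 min more. The A485/A520 ratio gives free Cu2+ from a CuSO4 calibration curve (0-125 µM). % chelation is taken by difference from the no-compound control; triplicates.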

[3] = Reactive carbonyl species trapping activity of compound assessed as MDA adduct formation at 10 mM preincubated for 24 hrs with MDA measured after 1 hr by LCMS analysis; type: physicochemical; conditions: 10000 µM
[4] = Metal chelating activity of compound assessed as compound-Cu2+ complex formation at 0.02 mM after 10 mins in presence of CuSO4.5H2O by complexometric indicator murexide based UV-Vis spectrophotometric analysis; type: physicochemical; conditions: 20 µM; how it was run: as §1
[5] = Metal chelating activity of compound assessed as compound-Cu2+ complex formation at 0.1 mM after 10 mins in presence of CuSO4.5H2O by complexometric indicator murexide based UV-Vis spectrophotometric analysis; type: physicochemical; conditions: 100 µM; how it was run: as §1
[6] = Reactive carbonyl species trapping activity of compound assessed as MDA adduct formation at 10 mM preincubated for 24 hrs with MDA measured after 0.5 hrs by LCMS analysis; type: physicochemical; conditions: 10000 µM
[7] = Reactive carbonyl species trapping activity of compound assessed as MGO adduct formation at 10 mM preincubated for 24 hrs with MGO measured after 1 hr by LCMS analysis; type: physicochemical; conditions: 10000 µM
[8] = Reactive carbonyl species trapping activity of compound assessed as MGO adduct formation at 10 mM preincubated for 24 hrs with MGO measured after 0.25 hrs by LCMS analysis; type: physicochemical; conditions: 10000 µM
[9] = Reactive carbonyl species trapping activity of compound assessed as MDA adduct formation at 10 mM preincubated for 24 hrs with MDA measured after 0.25 hrs by LCMS analysis; type: physicochemical; conditions: 10000 µM
[10] = Reactive carbonyl species trapping activity of compound assessed as MGO adduct formation at 10 mM preincubated for 24 hrs with MGO measured after 0.5 hrs by LCMS analysis; type: physicochemical; conditions: 10000 µM
[11] = Metal chelating activity of compound assessed as compound-Cu2+ complex formation at 0.5 mM after 10 mins in presence of CuSO4.5H2O by complexometric indicator murexide based UV-Vis spectrophotometric analysis; type: physicochemical; conditions: 500 µM; how it was run: as §1
[12] = Reactive carbonyl species trapping activity of compound assessed as MGO adduct formation at 10 mM preincubated for 24 hrs with MGO measured after 5 hrs by LCMS analysis; type: physicochemical; conditions: 10000 µM
[13] = Metal chelating activity of compound assessed as compound-Cu2+ complex formation at 0.05 mM after 10 mins in presence of CuSO4.5H2O by complexometric indicator murexide based UV-Vis spectrophotometric analysis; type: physicochemical; conditions: 50 µM; how it was run: as §1
[14] = Metal chelating activity of compound assessed as compound-Cu2+ complex formation at 2 mM after 10 mins in presence of CuSO4.5H2O by complexometric indicator murexide based UV-Vis spectrophotometric analysis; type: physicochemical; conditions: 2000 µM; how it was run: as §1
[15] = Reactive carbonyl species trapping activity of compound assessed as MDA adduct formation at 10 mM preincubated for 24 hrs with MDA measured after 24 hrs by LCMS analysis; type: physicochemical; conditions: 10000 µM
[16] = Reactive carbonyl species trapping activity of compound assessed as MGO adduct formation at 10 mM preincubated for 24 hrs with MGO measured after 24 hrs by LCMS analysis; type: physicochemical; conditions: 10000 µM
[17] = Reactive carbonyl species trapping activity of compound assessed as MGO adduct formation at 10 mM preincubated for 24 hrs with MGO measured after 15 mins by LCMS analysis; type: physicochemical; conditions: 0.25 h, 10000 µM
[18] = Metal chelating activity of compound assessed as compound-Cu2+ complex formation at 200 uM after 10 mins in presence of CuSO4.5H2O by complexometric indicator murexide based UV-Vis spectrophotometric analysis; type: physicochemical; how it was run: as §1
[19] = species: Rattus norvegicus; assay: Cytotoxicity against rat […] PC12 cells assessed as reduction in cell viability at 10 to 100 uM after 24 hrs by WST8-based CCK8 assay; type: toxicity; conditions: pc-12, 24 h
How it was run: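 PC12 Adh cells (rat pheochromocytoma-derived) grown in F-12K with 2.5% FBS, 15% horse serum and pen/strep at 37 °C, 5% CO2. Seeded at 5×10^3 cells/well; treated at 80% confluency with 10 or 100 µM for 24 h. 10% DMSO served as positive cytotoxicity control. CCK-8 added for 1 h at 37 °C, absorbance read at 450 nm. Viability given as % of untreated cells; at least three experiments in triplicate.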

[20] = Antioxidant activity assessed as inhibition of AAPH-induced peroxyl radical generation measured as trolox equivalent at 10 uM preincubated for 30 mins followed by AAPH addition measured evey 60 secs for 60 cycles by ORAC-FL assay; type: functional; conditions: in the assay text read “90 secs” for “60 secs”
How it was run: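 Fluorescein (12 nM) preincubated with compound (1-20 µM) or Trolox standard (1-50 µM) in D-PBS, at least 30 min at 37 °C. Reaction started with AAPH (30 mM). Fluorescence (ex 485/em 520 nm) read every 90 s for 60 cycles. Net AUC is converted to Trolox equivalents via the Trolox calibration line. Values are reported at 10 µM, from at least three independent experiments in triplicate.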

[21] = Metal chelating activity of compound assessed as compound-Cu2+ complex formation at 1 mM after 10 mins in presence of CuSO4.5H2O by complexometric indicator murexide based UV-Vis spectrophotometric analysis; type: physicochemical; conditions: 1000 µM; how it was run: as §1

Activity [1] [%] | Activity [2] [%] | Activity [3] [%] | Activity [4] [%] | Activity [5] [%] | Activity [6] [%] | Activity [7] [%] | Activity [8] [%] | Activity [9] [%] | Activity [11] [%] | Activity [12] [%] | Activity [13] [%] | Activity [14] [%] | Activity [15] [%] | Activity [16] [%] | Activity [17] [%] | Activity [18] [%] | Activity [21] [%] | Structure (SMILES) | Activity [19] | Activity (umolequiv/umol) [20] | also measured
75 | 35.49 | 7 | 12.16 | 40.8 | 4 | 98 | 97 | 0 | 73.21 | 99 | 24.84 | 76.75 | 86 | 98 | 97 | 59.96 | 76.43 | Cl.Cl.NCC(N)CCCNC(=O)CCn1cccc(O)c1=O (centres undefined) | Non-Toxic | 1.03 | Activity [10]: 100%
38 | 0.38 | 40 | 0.73 | 0.72 | 32 | – | 46 | 23 | 5.39 | 58 | 0 | 41.7 | 66 | 59 | 46 | 1.53 | 16.92 | NCCC(=O)N[C@@H](Cc1cnc[nH]1)C(=O)O [CARNOSINE] | – | – | Activity [10]: 51%
87 | 50.28 | 84 | 14.24 | 61.98 | 80 | 93 | 90 | – | 93.72 | 89 | 31.34 | 88.48 | 81 | 95 | 90 | 87.39 | 93.82 | Cl.Cl.NCC(N)CCCCNC(=O)c1cc(O)c(O)c(O)c1 (centres undefined) | Non-Toxic | 2.59 | –
24 | 12.17 | 17 | 5.39 | 15.88 | 17 | 100 | 100 | 17 | 42.89 | 100 | 7.96 | 59.06 | 100 | 100 | 100 | – | 52.15 | COc1cc(/C=C/C(=O)NCCCCC(N)CN)ccc1O.Cl.Cl (centres undefined) | Non-Toxic | 1.5 | Activity [10]: 100%
– | 30.19 | – | 11.08 | 34.48 | – | – | – | – | 76.54 | – | 19.87 | 94.72 | – | – | – | 54.61 | 89.96 | CC(C)(C)OC(=O)NCC(CCCCNC(=O)CCn1cccc(O)c1=O)NC(=O)OC(C)(C)C.Cl.Cl (centres undefined) | – | – | –
– | 19.27 | – | 6.59 | 21.41 | – | – | – | – | 51.43 | – | 12.05 | 67.84 | – | – | – | 33.91 | 61.48 | Cl.Cl.NCC(N)CCCCNC(=O)CCn1cccc(OCc2ccccc2)c1=O (centres undefined) | – | – | –
100 | 10.65 | 100 | 3.25 | 13.97 | 100 | 37 | – | 100 | 40.27 | 51 | 7.07 | 62.15 | 100 | 82 | – | 23.6 | 51.61 | Cl.Cl.NCC(N)C(=O)N1CCNCC1 (centres undefined) | Non-Toxic | 0 | Activity [10]: 33%
73 | 34.87 | 69 | 12.05 | 41.17 | – | – | 98 | 65 | 81.17 | 99 | 24.51 | 87.04 | 95 | 100 | 98 | 62.77 | 85.56 | Cl.Cl.NCC(N)CCCCNC(=O)CCn1cccc(O)c1=O (centres undefined) | Non-Toxic | 1.21 | Activity [10]: 96%
– | 64.61 | – | 18.81 | 69.82 | – | – | – | – | 100 | – | 44.49 | 100 | – | – | – | 100 | 100 | NCCN [ETHYLENEDIAMINE] | – | – | –
77 | 14.87 | – | 3.22 | 16.55 | 65 | 70 | 59 | 62 | 43.56 | 93 | 10.28 | 62.53 | 62 | 100 | 59 | 27.68 | 53.27 | CCCCN1CCN(C(=O)C(N)CN)CC1.Cl.Cl (centres undefined) | – | – | –
– | – | – | – | – | – | – | – | – | – | – | – | – | – | – | – | – | – | Cc1c(C)c2c(c(C)c1O)CCC(C)(C(=O)O)O2 (centres undefined) | – | 1 | –
92 | 27.53 | 87 | 10.33 | 30.74 | – | 99 | 99 | 75 | 68.5 | 99 | 18.5 | 78.98 | 91 | 99 | 99 | 50.25 | 75.14 | Cl.Cl.NCC(N)CC(=O)N1CCN(C(=O)CCn2cccc(O)c2=O)CC1 (centres undefined) | Toxic | 0.58 | Activity [10]: 97%
– | – | – | – | – | – | – | – | – | – | – | – | – | – | – | – | – | – | NCCC(=O)N[C@@H](Cc1c[nH]cn1)C(=O)O | – | 0.08 | –
– | 22.44 | – | 3.3 | 28.75 | – | – | – | – | 61.66 | – | 14.92 | 81.81 | – | – | – | 45.61 | 71.51 | COc1cc(/C=C/C(=O)N2CCN(C(=O)CCC(N)CN)CC2)ccc1O.Cl.Cl (centres undefined) | Non-Toxic | 2.05 | –
